Consider 21 compounds from ChEMBL document CHEMBL1122958, “Angiotensin converting enzyme inhibitors. (Mercaptoaroyl)amino acids” (J Med Chem, 1985).

Molecules are shown by their SMILES.

In test [1] the target is T1, Angiotensin-converting enzyme (Oryctolagus cuniculus, UniProt P12822).
T1 sequence (P12822 whole entry): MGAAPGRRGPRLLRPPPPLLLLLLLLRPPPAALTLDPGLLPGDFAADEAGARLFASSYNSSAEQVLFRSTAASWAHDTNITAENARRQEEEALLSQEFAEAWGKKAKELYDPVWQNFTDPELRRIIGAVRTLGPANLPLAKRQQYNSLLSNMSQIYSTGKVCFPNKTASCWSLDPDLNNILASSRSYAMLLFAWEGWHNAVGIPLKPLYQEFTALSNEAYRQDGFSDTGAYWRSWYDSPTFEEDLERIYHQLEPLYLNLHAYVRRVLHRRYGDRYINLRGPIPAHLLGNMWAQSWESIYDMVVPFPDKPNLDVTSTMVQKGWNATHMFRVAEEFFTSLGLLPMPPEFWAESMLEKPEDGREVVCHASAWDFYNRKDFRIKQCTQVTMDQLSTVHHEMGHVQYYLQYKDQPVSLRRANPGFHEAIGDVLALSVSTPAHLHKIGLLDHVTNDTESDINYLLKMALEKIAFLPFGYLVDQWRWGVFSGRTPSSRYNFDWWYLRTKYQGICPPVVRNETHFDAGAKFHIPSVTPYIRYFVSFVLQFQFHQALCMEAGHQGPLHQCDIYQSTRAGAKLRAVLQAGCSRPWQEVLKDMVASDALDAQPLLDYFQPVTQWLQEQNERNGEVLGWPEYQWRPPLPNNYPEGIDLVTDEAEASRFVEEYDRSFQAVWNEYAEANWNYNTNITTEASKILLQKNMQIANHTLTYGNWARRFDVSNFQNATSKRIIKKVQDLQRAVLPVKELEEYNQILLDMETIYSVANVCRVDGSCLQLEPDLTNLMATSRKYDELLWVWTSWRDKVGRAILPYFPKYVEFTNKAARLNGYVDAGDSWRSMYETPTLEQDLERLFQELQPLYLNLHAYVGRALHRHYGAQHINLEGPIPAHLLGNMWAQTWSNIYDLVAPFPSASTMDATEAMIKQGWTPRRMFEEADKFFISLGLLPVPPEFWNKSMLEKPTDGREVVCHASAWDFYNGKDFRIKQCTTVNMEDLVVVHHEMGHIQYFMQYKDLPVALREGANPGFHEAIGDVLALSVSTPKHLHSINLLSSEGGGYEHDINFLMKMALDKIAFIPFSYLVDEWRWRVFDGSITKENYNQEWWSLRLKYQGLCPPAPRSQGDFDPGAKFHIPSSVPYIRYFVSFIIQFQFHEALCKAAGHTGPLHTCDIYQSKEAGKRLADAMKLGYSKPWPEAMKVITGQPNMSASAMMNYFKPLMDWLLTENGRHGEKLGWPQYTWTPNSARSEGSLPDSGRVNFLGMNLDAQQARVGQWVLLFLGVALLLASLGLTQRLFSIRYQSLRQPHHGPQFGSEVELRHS
Kind of test: In vitro inhibitory activity against Angiotensin I converting enzyme. In outline:
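Crude ACE from rabbit lung acetone powder, extracted in cold 0.05 M KH2PO4–0.03 M n-octyl-β-D-glucopyranoside pH 8.3, centrifuged 30000g, supernatant dialysed. Assay in 0.1 M KH2PO4–0.3 M NaCl–2% Me2SO, pH 8.3, 37 °C, substrate hippuryl-L-histidyl-L-leucine 2 mM; started by enzyme addition. Activity compared with and without inhibitor (in Me2SO). IC50 from one concentration–response curve per compound.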

For test [2], the target named is T2, Angiotensin-converting enzyme (Rattus norvegicus) (UniProt P47820).
T2 sequence (whole entry): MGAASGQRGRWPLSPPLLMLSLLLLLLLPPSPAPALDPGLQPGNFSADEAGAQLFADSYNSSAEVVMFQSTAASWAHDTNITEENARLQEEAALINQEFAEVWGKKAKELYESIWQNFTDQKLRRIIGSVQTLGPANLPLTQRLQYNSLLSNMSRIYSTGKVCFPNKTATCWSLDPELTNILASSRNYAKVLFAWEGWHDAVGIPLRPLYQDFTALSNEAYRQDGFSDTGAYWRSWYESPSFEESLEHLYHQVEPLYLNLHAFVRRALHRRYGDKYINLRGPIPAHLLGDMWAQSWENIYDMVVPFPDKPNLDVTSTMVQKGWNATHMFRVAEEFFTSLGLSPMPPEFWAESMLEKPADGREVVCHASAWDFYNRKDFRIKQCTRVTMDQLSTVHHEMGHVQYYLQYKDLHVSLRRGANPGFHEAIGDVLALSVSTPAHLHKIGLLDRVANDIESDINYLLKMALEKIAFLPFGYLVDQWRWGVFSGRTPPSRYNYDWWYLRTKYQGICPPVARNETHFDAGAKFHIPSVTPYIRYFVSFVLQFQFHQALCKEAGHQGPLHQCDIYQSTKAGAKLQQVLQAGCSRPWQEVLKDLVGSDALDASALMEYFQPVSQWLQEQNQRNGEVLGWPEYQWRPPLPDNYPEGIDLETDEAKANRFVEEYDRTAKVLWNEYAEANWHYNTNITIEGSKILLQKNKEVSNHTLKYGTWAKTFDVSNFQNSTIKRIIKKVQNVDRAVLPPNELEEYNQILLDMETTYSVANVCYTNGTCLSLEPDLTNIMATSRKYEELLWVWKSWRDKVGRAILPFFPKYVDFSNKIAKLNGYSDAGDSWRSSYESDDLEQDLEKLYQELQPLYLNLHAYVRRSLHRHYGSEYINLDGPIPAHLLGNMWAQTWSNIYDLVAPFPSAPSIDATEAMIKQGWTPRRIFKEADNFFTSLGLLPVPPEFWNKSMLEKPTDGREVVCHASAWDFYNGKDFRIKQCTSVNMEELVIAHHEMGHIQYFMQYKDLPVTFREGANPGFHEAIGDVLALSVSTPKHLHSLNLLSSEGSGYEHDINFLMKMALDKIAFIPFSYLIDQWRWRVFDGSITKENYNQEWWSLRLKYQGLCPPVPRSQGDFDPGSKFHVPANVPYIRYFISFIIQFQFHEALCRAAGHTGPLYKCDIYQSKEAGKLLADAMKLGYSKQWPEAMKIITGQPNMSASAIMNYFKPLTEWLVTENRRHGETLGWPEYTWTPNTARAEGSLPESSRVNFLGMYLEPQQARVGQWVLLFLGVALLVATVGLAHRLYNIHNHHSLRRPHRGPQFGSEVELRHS
Kind of test: In vivo mean duration for Angiotensin I converting enzyme inhibitory activity in 2 rats administered perorally at a dose of 1.5 mg/kg. It counts as functional, organism-based. The arrangement: dose 1.5 mg/kg. In outline:
(§1)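 Conscious normotensive male rats with aortic and vena caval catheters (implanted ≥6 days before), restrained. Angiotensin I and II, 0.25 μg/kg iv, given at 10-min intervals as pressor challenges. Compound given once, generally orally, suspended in 0.5% gum tragacanth. AI repeated every 10 min for ≥2 h. Max inhibition is % of mean of two predose AI responses. Duration runs from dosing until inhibition falls below 30%. ED50 taken from dose–response plot as dose giving 50% inhibition.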

The target in test [3] is T2, Angiotensin-converting enzyme (Rattus norvegicus). Kind of test: In vivo for percent mean decrease in Angiotensin I converting enzyme inhibitory activity in 4 rats administered perorally at a dose of 1.5 mg/kg. The arrangement: dose 1.5 mg/kg. It is filed as functional, organism-based. In outline: as §1
Test [4] shares this target. Kind of test: In vivo percent mean decrease in Angiotensin I converting enzyme inhibitory activity in 2 rats administered perorally at a dose of 10 mg/kg. It is filed as functional, organism-based. More on the design: dose 10 mg/kg. In outline: as §1
Test [5] shares this target. Kind of test: In vivo mean duration for Angiotensin I converting enzyme inhibitory activity in 2 rats administered perorally at a dose of 10 mg/kg. It is filed as functional, organism-based. More on the design: dose 10 mg/kg. The essentials:
as §1

For test [6] the target is unchanged. Nature of the test: In vivo percent mean decrease in Angiotensin I converting enzyme inhibitory activity in 2 rats administered perorally at a dose of 1.5 mg/kg. It is filed as functional, organism-based. More on the design: dose 1.5 mg/kg. In outline: as §1
The target is the same in test [7]. Nature of the test: In vivo percent mean decrease in Angiotensin I converting enzyme activity in 2 rats administered perorally at a dose of 10 mg/kg. It is filed as functional, organism-based. More on the design: dose 10 mg/kg. In outline:
as §1

For test [8] the target is unchanged. Nature of the test: In vivo percent mean decrease in Angiotensin I converting enzyme inhibitory activity in 5 rats administered perorally at a dose of 10 mg/kg. It counts as functional, organism-based. The arrangement: dose 10 mg/kg. The essentials:
as §1

Test [9] has the same target. Nature of the test: In vivo mean duration for Angiotensin I converting enzyme inhibitory activity in 5 rats administered perorally at a dose of 10 mg/kg. It counts as functional, organism-based. More on the design: dose 10 mg/kg. In outline:
as §1

The subject of the next test is Rattus norvegicus. Kind of test: Effective dose against ACE inhibitory activity in rat in vivo. It is filed as functional. In outline: as §1
The target in test [10] is T2, Angiotensin-converting enzyme (Rattus norvegicus). Nature of the test: In vivo percent mean decrease in Angiotensin I converting enzyme inhibitory activity in a rat administered perorally at a dose of 10 mg/kg. More on the design: dose 10 mg/kg. It counts as functional, organism-based. The essentials:
as §1

For test [11] the target is unchanged. Kind of test: In vivo mean duration for Angiotensin I converting enzyme inhibitory activity in rat administered perorally at a dose of 10 mg/kg. It is filed as functional, organism-based. The arrangement: dose 10 mg/kg. In outline:
as §1

Regarding `O=C(O)CN(C(=O)c1ccccc1S)C1CCCC1`, in test [1], half-maximal inhibition (IC50) was put at 4.8 µM. Besides, in test [2], the Mean duration worked out at 35 min. Also, in test [3], the Mean decrease worked out at 34%.

Regarding `O=C(O)CN(C(=O)c1cccc(S)c1)C1CCCC1`, the IC50 in [1] is 25 µM. The Mean decrease in [4] was 13%. The compound also returned a Mean duration in test [5] of 0 min.

Regarding `CC(C)(C)C(=O)Sc1ccccc1C(=O)N(CC(=O)O)C1CCCC1`, the Mean duration in test [2] is 0 min. The compound also returned a Mean decrease in test [6] of 19%.

`O=C(O)CN(C(=O)c1cccc(F)c1S)C1CCCC1` returned an IC50 in [1] of 0.55 µM. This compound registered a Mean decrease in [4] of 84%. In [5], this compound returned a Mean duration of 105 min.

For the compound `O=C(O)CN(C(=O)c1cc(Cl)cc(Cl)c1O)C1CCCC1`, the IC50 in [1] was 100 µM.

On to `Cc1cccc(C(=O)N(CC(=O)O)C2CCCC2)c1S`, for which the IC50 in test [1] came out at 4.6 µM. Moreover, the Mean decrease in [4] was 77%. In addition, in [5], the Mean duration is 50 min.

In test [1], `CC(=O)Sc1ccc(C(=O)N(CC(=O)O)C2CCCC2)cc1` came in with an IC50 of 21 µM.

In turn, `O=C(O)CN(C(=O)c1cc(Cl)ccc1S)C1CCCC1` displayed an IC50 in test [1] of 80 µM. Also, the Mean duration in test [5] is 0 min. The compound also displayed a Mean decrease in test [7] of 22%.

For the compound `O=C(O)CN(C(=O)c1ccccc1C(=O)O)C1CCCC1`, the midpoint of inhibition in [1], the IC50, lay at 100 µM.

As for `O=C(O)CN(C(=O)c1cccc(C(F)(F)F)c1S)C1CCCC1`, it took 0.68 µM to reach half-maximal inhibition in test [1] (IC50). Further, the Mean decrease in test [4] was determined as 31%. Also, the Mean duration in [5] is 20 min.

`CC(=O)Sc1c(C)cccc1C(=O)N(CC(=O)O)C1CCCC1` displayed an IC50 in test [1] of 2.2 µM. The Mean duration in [2] was found to be 20 min. The compound also had a Mean decrease in [6] of 35%.

With `COc1cccc(C(=O)N(CC(=O)O)C2CCCC2)c1S`, the IC50 in [1] came out at 0.38 µM. The same compound registered a Mean decrease in test [8] of 92%. The compound also displayed a Mean duration in test [9] of 4 h. The ED50 in the test with Rattus norvegicus came to 0.8 mg/kg.

Compound `CC(=O)Sc1cccc(C(=O)N(CC(=O)O)C2CCCC2)c1` had an IC50 in test [1] of 28 µM.

In test [1], `O=C(O)CN(C(=O)c1cc(Cl)cc(Cl)c1S)C1CCCC1` displayed an IC50 of 4.1 µM.

In turn, `O=C(O)CN(C(=O)c1ccccc1[N+](=O)[O-])C1CCCC1` displayed an IC50 in test [1] of 100 µM. The compound further yielded a Mean decrease in test [10] of 25%. For the same compound, in test [11], the Mean duration is 0 min.

Regarding `CC(=O)Sc1ccccc1C(=O)N(CC(=O)O)C1CCCC1`, in test [1], the IC50 stood at 9.1 µM. Also, the Mean duration in [2] is 0 min. The same compound registered a Mean decrease in [6] of 25%.

As for `CC(=O)Sc1c(F)cccc1C(=O)N(CC(=O)O)C1CCCC1`, in test [1], the IC50 amounted to 0.6 µM. In test [4], the Mean decrease turned out to be 82%. The Mean duration in [5] came out at 90 min.

In test [1], `CC(C)c1cccc(C(=O)N(CC(=O)O)C2CCCC2)c1S` returned an IC50 of 120 µM. The same compound displayed a Mean decrease in test [4] of 23%. Besides, the Mean duration in [5] is 0 min.

As to `O=C(O)CN(C(=O)c1ccc(S)cc1)C1CCCC1`, the IC50 in [1] was 21 µM.

As for `O=C(O)CN(C(=O)c1cccc(Cl)c1S)C1CCCC1`, it took 0.28 µM to reach half-maximal inhibition in [1] (IC50). The Mean decrease in test [8] was determined as 85%. Besides, the Mean duration in test [9] was greater than 4 h. The compound further registered an ED50 in the test on Rattus norvegicus of 0.3 mg/kg.

Consider `CCOC(=O)CN(C(=O)c1cc(Cl)cc(Cl)c1OC(C)=O)C1CCCC1`, for which, in test [1], the IC50 is 100 µM.
